Measurements from ChEMBL document CHEMBL1124821, “Design of an antithrombotic-antihypertensive agent (Wy 27569). Synthesis and evaluation of a series of 2-heteroaryl-substituted dihydropyridines” (J Med Chem, 1990).
Several values for one entry are separate records, joined by “and”; a condition that tells them apart may be missing. Equal values may be shown once.

Tests used:
[1] = species: Homo sapiens; assay: The compound was tested for effects of compound on 6-KPGF1alpha production at molar concentration of 10e-3 in human platelet rich plasma; assay type: functional
[2] = species: Homo sapiens; assay: The compound was tested for effects of compound on 6-KPGF1alpha production at molar concentration of 10e-4 in human platelet rich plasma; assay type: functional
[3] = species: Homo sapiens; assay: The compound was tested for effects of compound on 6-KPGF1alpha production at molar concentration of 10e-5 in human platelet rich plasma; assay type: functional
[4] = species: Homo sapiens; assay: The compound was tested for effects of compound on 6-KPGF1alpha production at molar concentration of 10e-6 in human platelet rich plasma; assay type: functional
[5] = species: Homo sapiens; assay: The compound was tested for effects of compound on 6-KPGF1alpha production at molar concentration of 10e-7 in human platelet rich plasma; assay type: functional
[6] = species: Homo sapiens; assay: The compound was tested for effects of compound on TXB2 production at different molar concentration of 10e-3 in human platelet rich plasma; assay type: functional
[7] = species: Homo sapiens; assay: The compound was tested for effects of compound on TXB2 production at different molar concentration of 10e-4 in human platelet rich plasma; assay type: functional
[8] = species: Homo sapiens; assay: The compound was tested for effects of compound on TXB2 production at different molar concentration of 10e-5 in human platelet rich plasma; assay type: functional
[9] = species: Homo sapiens; assay: The compound was tested for effects of compound on TXB2 production at different molar concentration of 10e-6 in human platelet rich plasma; assay type: functional
[10] = species: Homo sapiens; assay: The compound was tested for effects of compound on TXB2 production at different molar concentration of 10e-7 in human platelet rich plasma; assay type: functional
[11] = system: Rattus norvegicus; assay: Reduction in blood pressure of rats, 2 hr after 0.03 mmol/kg p.o. administration; assay type: functional
Procedure, shortened: (§1)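 Female SHR (250–300 g) kept in 37 °C constant-temperature housing; systolic pressure measured by tail-cuff with a pneumatic pulse transducer. Rats below 155 mmHg discarded. Groups of four given a single oral dose in 0.5% (hydroxypropyl)methylcellulose–0.9% saline (10 mL/kg) or vehicle alone; pressure recorded before dosing and at 2, 6 and 24 h. Analysed by analysis of variance.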

[12] = system: Rattus norvegicus; assay: The compound was tested for plasma levels of 6-KPGF1alpha in rats after 2 hr following dose 3(mg/kg) in oral administration. (p<0.05); assay type: functional, organism-based
Procedure, shortened: (§2)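 Female normotensive rats killed by CO₂ asphyxiation 2 h after oral dosing with compound or vehicle (n = 10–13 per group). Blood taken from the posterior vena cava with 1% EDTA, centrifuged at once (10000g, 10 min), and plasma stored at –30 °C. TXB₂ and 6-KPGF1α measured by radioimmunoassay, in pg/mL, mean ± SEM. p < 0.05 versus controls taken as significant.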

[13] = system: Rattus norvegicus; assay: The compound was tested for plasma levels of 6-KPGF1alpha in rats after 2 hr following dose 10(mg/kg) in oral administration.; assay type: functional, organism-based; procedure, shortened: as §2
[14] = system: Rattus norvegicus; assay: The compound was tested for plasma levels of TXB2 in rats after 2 hr following dose 10(mg/kg) in oral administration.; assay type: functional, organism-based; procedure, shortened: as §2
[15] = system: Rattus norvegicus; assay: The compound was tested for plasma levels of TXB2 in rats after 2 hr following dose 3(mg/kg) in oral administration.; assay type: functional, organism-based; procedure, shortened: as §2
[16] = biological target: Thromboxane-A synthase (Oryctolagus cuniculus); assay: Inhibition of Thromboxane A2 synthase in rabbit platelets in vitro
[17] = system: Rattus norvegicus; assay: The compound was tested for reducing blood pressure in rats after 6 hours of 0.03 mmol/kg oral administration.; assay type: functional; procedure, shortened: as §1
[18] = system: Rattus norvegicus; assay: The compound was tested for reducing blood pressure in rats after 6 hours of 0.003 mmol/kg oral administration.; assay type: functional; procedure, shortened: as §1
[19] = system: Rattus norvegicus; assay: The compound was tested for reducing blood pressure in rats after 2 hours of 0.003 mmol/kg oral administration.; assay type: functional; procedure, shortened: as §1

Row | Compound | Decrease in blood pressure [11] | IC50 [16] | Decrease in blood pressure [17] | further results
1 | CCOC(=O)C1=C(C)NC(C)=C(C(=O)OC)C1c1cccc([N+](=O)[O-])c1 (stereo not given) [NITRENDIPINE] | 33% | – | – | Production [1]: 96%; Production [2]: 121%; Production [3]: 136%; Production [4]: 113%; Production [5]: 112%; Production [6]: 35%; Production [7]: 40%; Production [8]: 81%; Production [9]: 84%; Production [10]: 87%; Plasma concentration [12]: 62 pg/mL; Plasma concentration [13]: 60 pg/mL; Plasma concentration [14]: 562 pg/mL; Plasma concentration [15]: 564 pg/mL
2 | CCO/C(O)=C1\C(Cn2ccnc2)=NC(Cn2ccnc2)=C(C(=O)OC)C1c1cccc([N+](=O)[O-])c1 (stereo not given) | – | 0.6 µM | – | –
3 | CCOC(=O)C1=C(C)N=C(CCn2ccnc2)/C(=C(/O)OCC)C1c1ccccc1[N+](=O)[O-].O=C(O)/C=C\C(=O)O (stereo not given) | 44% | 2.3 µM | – | –
4 | CCO/C(O)=C1\C(C)=NC(Cn2ccnc2)=C(C(=O)OC)C1c1cccc(C(F)(F)F)c1Cl (stereo not given) | 16% | 125 µM | – | –
5 | CCOC(=O)C1=C(CCn2ccnc2)N=C(CCn2ccnc2)/C(=C(/O)OCC)C1c1cccc([N+](=O)[O-])c1 (stereo not given) | – | 5.3 µM | – | –
6 | CCO/C(O)=C1\C(COCCc2cccnc2)=NC(C)=C(C(=O)OC)C1c1cccc([N+](=O)[O-])c1.Cl (stereo not given) | 40% | – | – | –
7 | COC(=O)C1=C(C)N=C(Cn2ccnc2)/C(=C(/O)OC)C1c1cccc([N+](=O)[O-])c1.Cl (stereo not given) | 42% | – | 27% | –
8 | Br.CCO/C(O)=C1\C(Cn2ccnc2)=NC(C)=C(C(=O)OC)C1c1c(F)cccc1Cl (stereo not given) | 48% and 35% | 19.5 µM | – | –
9 | CCOC(=O)C1=C(C)N=C(Cn2ccnc2)/C(=C(/O)OCC)C1c1cccc([N+](=O)[O-])c1.Cl (stereo not given) | 47% | – | 13% | –
10 | CCO/C(O)=C1\C(Cn2ccnc2)=NC(C)=C(C(=O)OC)C1c1ccccc1[N+](=O)[O-] (stereo not given) | 59% | – | 56% | Decrease in blood pressure [18]: 14%; Decrease in blood pressure [19]: 44%
11 | CCO/C(O)=C1\C(Cn2ccnc2)=NC(C)=C(C(=O)OC)C1c1cccc(C(F)(F)F)c1Cl (stereo not given) | 60% | – | 52% | Decrease in blood pressure [19]: 16%
